Experimental data as given in ChEMBL document CHEMBL1143072, “Nitric oxide production inhibitory activity of flavonoids contained in trunk exudates of Dalbergia sissoo” (J Nat Prod, 2008).

What was measured:
J774.1 = experiment: Inhibition of nitric oxide production in LPS induced mouse J774.1 cells; assay type: functional, cell-based
How it was run: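 J774.1 cells are grown in DMEM with 10% FCS, penicillin and streptomycin. Adherent cells are plated at 1 × 10^5 cells/well and left 6 h at 37 °C in 5% CO2. Fresh medium with LPS 1 µg/mL and the compound at a range of concentrations is added for 24 h. Nitrite in the supernatant is measured with Griess reagent (10 min, room temperature, A550), with medium blank subtracted. % inhibition is taken against LPS-only wells. L-NMMA is the positive control.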

[1] = Cytotoxicity against LPS induced mouse J774.1 cells by MTT assay; assay type: cell-based
How it was run: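 LPS-stimulated J774.1 cells from the NO assay (1 × 10^5 cells/well, 24 h with LPS 1 µg/mL plus compound). After the supernatant is taken off, cells get fresh medium with MTT 2 mg/mL for 3 h at 37 °C in 5% CO2. Formazan is dissolved in DMSO and absorbance is read at 550 nm.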

[2] = Inhibition of NO production in LPS induced mouse J774.1 cells by Griess assay

SMILES | IC50 (J774.1) [µM] | IC50 [2] [µM] | Activity [1] [µM]
C=C[C@H](C1=CC(=O)C(OC)=CC1=O)c1ccc(O)cc1 | 11.5 |  | > 100
COc1ccc(C(=O)/C=C/c2ccccc2)c(O)c1 | 5.4 |  | > 25
C=C[C@@H](c1ccccc1)c1cc(O)ccc1O | 31.6 |  | 

Further lines, with some results ahead:

IC50 (J774.1) [µM] | IC50 [2] [µM] | SMILES | Activity [1] [µM]
38.8 |  | C=C[C@H](C1=CC(=O)C(OC)=CC1=O)c1ccccc1 | 
3.19 |  | C=CC(c1ccccc1)C1(O)C(=O)C=C(OC)C(=O)C1O (configuration not stated) | > 100
6.22 |  | COC1=CC(O)(C/C=C/c2ccccc2)C(OC)=CC1=O (configuration not stated) | 
39.7 |  | C=C[C@H](C1=CC(=O)C=CC1=O)c1ccccc1 | 
31.6 | 27.1 | CNC(=N)NCCC[C@H](N)C(=O)O [TILARGININE] | 
